ChEMBL document CHEMBL3351586, “Diterpenes from a Chinese collection of the brown alga Dictyota plectens” (J Nat Prod, 2014)

What was measured:
HEK293 [1] = experiment: Cytotoxicity against HEK293 cells infected with VSV-G protein pseudotyped HIV1; type: cell-based; conditions: Homo sapiens
[2] = system: Human immunodeficiency virus 1; experiment: Antiviral activity against VSV-G protein pseudotyped HIV1 system in HEK293T cells assessed as reduction in p24 level after 48 hrs by ELISA; type: functional, organism-based; conditions: Human immunodeficiency virus 1, HEK-293T
Procedure, shortened: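 VSV-G-pseudotyped HIV used as a counter-screen to judge the specificity of HA-directed entry inhibitors.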

[3] = Antiinflammatory activity in mouse peritoneal macrophages assessed as inhibition of LPS-induced NO production at 10 uM; type: functional; conditions: Peritoneal macrophage cell
HEK293 [4] = experiment: Inhibition of Influenza A virus (A/Viet Nam/1203/2004(H5N1)) hemagglutinin-mediated entry in HEK293 cells compound pretreated with target cells for 15 mins prior infection measured 48 hrs post infection by luciferase reporter assay; type: cell-based
Procedure, shortened: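 Entry screen: HIV-based pseudotype bearing H5N1 hemagglutinin (HA). Compounds tested at 30.0 μM. Value reported as percent inhibition of HA-mediated entry.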

[5] = Cytotoxicity against HEK293 cells infected with Influenza A virus (A/Viet Nam/1203/2004(H5N1)); type: cell-based; conditions: human
Procedure, shortened: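 Cytotoxicity measured on 293T cells and reported as CC50 (μmol/L).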

[6] = Antiinflammatory activity in mouse peritoneal macrophages assessed as inhibition of LPS-induced NO production at 1 uM; type: functional; conditions: Peritoneal macrophage cell

Row | SMILES | IC50 (HEK293 [1]) [µM] | IC50 [2] [µM] | inhibition at 10 µM [3] [%] | inhibition (HEK293 [4]) [%] | CC50 [5] [µM] | inhibition at 1 µM [6] [%]
1 | C=C1C[C@@H](O)[C@@H]([C@H](C)CCC=C(C)C)[C@@H](O)[C@@H]2C(C)=CC[C@@H]12 | > 60 | 26.1 | < 50 |  |  | 
2 | CC(=O)OC[C@@H]1/C(C=O)=C\C/C=C(\C)C[C@@H](O)[C@H]1[C@H](C)CCC=C(C)C | > 60 | 21.9 | < 50 |  |  | 
3 | CC(C)=CCC[C@@H](C)[C@H]1C2=C(C(=O)OC2)[C@H]2C[C@H]2[C@H](C)C[C@H]1O |  |  | < 50 | 62 | > 60 | 
4 | C=C1CC[C@@H]([C@@](C)(O)CCC=C(C)C)[C@@H](O)[C@@H]2C(C)=CC[C@@H]12 | > 60 | 24 | 90 |  |  | < 50
5 | C=C1CC[C@@H](O)[C@@]2(C)C[C@@H](OC(C)=O)C3=C(C(C)C)CC[C@]3(C)C[C@]12O | 53 | 16.1 | < 50 |  |  | 
6 | Cc1ccnc2c1NC(=O)c1cccnc1N2C1CC1 [NEVIRAPINE] |  | 0.05 |  |  |  | 
7 | CC(=O)O[C@H]1C/C=C(\C)CC[C@@H]([C@H](C)CCC=C(C)C)[C@@H](O)/C=C/1C | > 60 | 30.5 | < 50 |  |  | 
8 | C/C1=C/CC/C(C)=C/C[C@@]2(C)CC[C@@](O)(C(C)C)[C@@H]2CC1=O (relative stereo) |  |  | < 50 | 56 | > 60 | 
9 | C=C1C[C@H](O)[C@@H]([C@@](C)(O)CCC=C(C)C)[C@@H](O)[C@@H]2C(C)=CC[C@@H]12 |  |  | < 50 | 50 | > 60 | 
10 | CC(C)=CCC[C@@H](C)[C@@H]1[C@H](O)C/C(C)=C/C/C=C(/C=O)[C@H]1C=O |  |  | 86 | 59 | > 60 | < 50
